What was measured:
Cathepsin B = Cathepsin B (Homo sapiens, UniProt P07858); assay: Inhibitory constant against human cathepsin B using Boc-Leu-Lys-Arg-AMC substrate; details: read-out: Ki app
Cathepsin S = Cathepsin S (Homo sapiens, UniProt P25774); assay: Inhibitory constant against human cathepsin S using Z-Val-Val-Arg-AMC substrate; details: read-out: Ki app
Outline: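 Recombinant human cathepsin S at 500 pM in 50 mM MES pH 6.5, 2.5 mM β-mercaptoethanol, 2.5 mM EDTA, 100 mM NaCl, 0.001% BSA, 10% DMSO. 30 min enzyme–inhibitor preincubation at 21–24 °C, 8 inhibitor concentrations. Started with 60 μM Z-Val-Val-Arg-AMC; initial rates by AMC fluorescence (ex 355/em 460). Ki(app) by Morrison tight-binding fit.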

[1] = biological target: Cathepsin K (Homo sapiens) (UniProt P43235); assay: Inhibitory constant against human cathepsin K using Z-Phe-Arg-AMC substrate; details: read-out: Ki app
Procathepsin L = Procathepsin L (Homo sapiens, UniProt P07711); assay: Inhibitory constant against human cathepsin L using Z-Phe-Arg-AMC substrate; details: read-out: Ki app
Chain of Procathepsin L (P07711 whole entry): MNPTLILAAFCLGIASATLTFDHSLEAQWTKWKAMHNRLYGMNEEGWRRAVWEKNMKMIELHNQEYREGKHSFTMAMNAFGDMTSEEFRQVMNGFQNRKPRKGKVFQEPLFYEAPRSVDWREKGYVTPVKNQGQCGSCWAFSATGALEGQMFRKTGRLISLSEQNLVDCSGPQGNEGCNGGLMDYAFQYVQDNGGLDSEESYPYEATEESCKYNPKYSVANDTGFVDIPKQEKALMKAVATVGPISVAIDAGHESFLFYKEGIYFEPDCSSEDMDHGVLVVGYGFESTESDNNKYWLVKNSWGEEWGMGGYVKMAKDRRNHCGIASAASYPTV
Outline: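 Recombinant human cathepsin L at 500 pM in 50 mM MES pH 5.5, 2.5 mM DTT, 2.5 mM EDTA, 10% DMSO. Enzyme preincubated with inhibitor (8 concentrations) 30 min at 21–24 °C. Reaction started with 10 μM Z-Phe-Arg-AMC; AMC fluorescence (ex 355/em 460 nm) over first ~5 min. Ki(app) fitted with Morrison tight-binding model.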

[2] = Maximum concentration in rat administered with 0.5 mg/kg, iv; assay type: ADME, organism-based; parameters: dose 0.5 mg/kg, route intravenous; details: in vivo
Osteoclast = assay: In vitro bone resorption in isolated rabbit osteoclasts; assay type: functional, cell-based; details: Oryctolagus cuniculus
Outline: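 Bovine bone degraded by isolated rabbit osteoclasts; collagen degradation read by ELISA. 8-point dose–response curves; IC50 derived.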

Rattus norvegicus [3] = assay: Mean residence time in rat administered with 0.5 mg/kg, iv; assay type: functional, organism-based; parameters: dose 0.5 mg/kg
Outline: (§1)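 Rats, three per study, cassette iv dosing of up to four compounds. Formulation DMSO (<20%), PEG 400 (<20%) and water at 0.5 mg/mL per compound, given at 1 mL/kg for 0.5 mg/kg per compound.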

Rattus norvegicus [4] = assay: Terminal half-life in rat administered with 0.5 mg/kg, iv; assay type: functional, organism-based; parameters: dose 0.5 mg/kg; outline: as §1

Chain of Cathepsin S (P25774 whole entry): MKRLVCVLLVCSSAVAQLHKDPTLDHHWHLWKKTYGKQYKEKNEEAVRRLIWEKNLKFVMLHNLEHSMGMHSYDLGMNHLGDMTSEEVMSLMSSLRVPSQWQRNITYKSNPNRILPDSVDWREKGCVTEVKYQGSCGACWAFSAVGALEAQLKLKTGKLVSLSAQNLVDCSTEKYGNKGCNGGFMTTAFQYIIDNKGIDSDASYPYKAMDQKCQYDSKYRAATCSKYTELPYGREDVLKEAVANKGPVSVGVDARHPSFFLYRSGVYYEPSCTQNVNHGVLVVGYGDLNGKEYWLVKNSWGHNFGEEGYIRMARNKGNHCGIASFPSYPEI

Row | SMILES | Ki (Cathepsin B) [µM] | Ki (Cathepsin S) [µM] | Ki [1] [µM] | Ki (Procathepsin L) [µM] | Cmax [2] [µM] | IC50 (Osteoclast) [µM] | MRT (Rattus norvegicus [3]) [h] | T1/2 (Rattus norvegicus [4]) [h]
1 | CC(C)(C)C[C@H](NC(=O)OCc1ccccc1)C(=O)NCC#N | 63 | 0.15 | 0.23 | 23 |  |  |  | 
2 | N#CCNC(=O)C1(NC(=O)c2ccc(Br)s2)CCCCC1 | 3.1 | 1.4 | 0.016 | 5.9 |  |  |  | 
3 | N#CCNC(=O)C1(NC(=O)c2cccc(Br)c2)CCCCC1 | 7.9 | 6.2 | 0.23 | 7.9 |  |  |  | 
4 | C[C@@H](O)[C@H](NC(=O)OCc1ccccc1)C(=O)NCC#N | > 150 | 42 | 11 | 14 |  |  |  | 
5 | N#CCNC(=O)[C@H](Cc1ccc2ccccc2c1)NC(=O)OCc1ccccc1 | 3 | 0.18 | 30 | 0.054 |  |  |  | 
6 | CC[C@H](C)[C@H](NC(=O)OCc1ccccc1)C(=O)NCC#N | 70 | 14 | 1.5 | 25 |  |  |  | 
7 | N#CCNC(=O)C1(NC(=O)c2csc(-c3ccncc3)n2)CCCCC1 | 9.3 | 4 | 0.15 | > 150 |  |  |  | 
8 | N#CCNC(=O)C1(NC(=O)CCc2ccccc2)CCCCC1 | 99 | 34 | 0.41 | > 150 |  |  |  | 
9 | N#CCNC(=O)C1(NC(=O)OCc2ccccc2)CCCC1 | 110 | > 150 | 1.5 | > 150 |  |  |  | 
10 | N#CCNC(=O)[C@@H](NC(=O)OCc1ccccc1)c1ccccc1 | > 150 | 3.5 | 17 | 88 |  |  |  | 
11 | N#CCNC(=O)C1(NC(=O)c2ccc(-c3csc(CN4CCOCC4)n3)cc2)CCCCC1 | 3.8 | 0.25 | 0.0087 | 2.2 | 0.55 | 0.21 | 0.26 | 
12 | CN1CCN(c2ccc(C(=O)NC3(C(=O)NCC#N)CCCCC3)cc2)CC1 | 2.7 | 16 | 0.0015 | 9.6 |  |  |  | 
13 | N#CCNC(=O)C1(NC(=O)c2ccc(Br)cc2)CCCCC1 | 2.3 | 10 | 0.018 | 17 |  |  |  | 
14 | CC(C)C[C@H](NC(=O)OCc1ccccc1)C(=O)NCC#N | 123 | 0.143 | 0.0347 | 2.79 |  |  |  | 
15 | CCCN1CCN(c2ccc(C(=O)NC3(C(=O)NCC#N)CCCCC3)cc2)CC1 [BALICATIB] | 2.9 | 28 |  | 18 |  |  |  | 
16 | N#CCNC(=O)C1(NC(=O)c2cccc(-c3ccccc3)c2)CCCCC1 | 8.3 | 1.9 | 0.21 | 22 |  |  |  | 
17 | CN1CCN(C(=O)c2ccc(C(=O)NC3(C(=O)NCC#N)CCCCC3)cc2)CC1 | 13 | 110 | 0.014 | > 150 |  |  |  | 
18 | N#CCNC(=O)C1(NC(=O)c2ccc(-c3csc(N4CC[C@@H](N)C4)n3)cc2)CCCCC1 | 3 | 4.5 | 0.0014 | 7.5 | 0.84 | 0.052 | 0.893 | 0.883
19 | N#CCNC(=O)C1(NC(=O)OCc2ccccc2)CC1 | > 150 | > 150 | > 150 | > 150 |  |  |  | 
20 | N#CCNC(=O)C1(NC(=O)OCc2ccccc2)CCCCC1 | 64 | 31 | 0.084 | 95 |  |  |  | 
21 | CN1CCN(S(=O)(=O)c2ccc(C(=O)NC3(C(=O)NCC#N)CCCCC3)cc2)CC1 | 3.1 | 102 | 0.013 | 71 |  |  |  | 
22 | CC(C)C[C@@H](NC(=O)OCc1ccccc1)C(=O)NCC#N | > 150 | 13.6 | 13 | > 150 |  |  |  | 
23 | N#CCNC(=O)C1(NC(=O)c2ccc(N)cc2)CCCCC1 | 10 | 6.5 | 0.032 | 45 |  |  |  | 
24 | CC(C)C[C@](C)(NC(=O)OCc1ccccc1)C(=O)NCC#N | > 150 | 4.2 | 1.8 | > 150 |  |  |  | 
25 | N#CCNC(=O)C1(NC(=O)c2ccc(N3CCOCC3)cc2)CCCCC1 | 8.6 | 42 | 0.019 | 50 |  |  |  | 
26 | CC(C)(C)[C@H](NC(=O)OCc1ccccc1)C(=O)NCC#N | > 150 | > 150 | 1.9 | > 150 |  |  |  | 
27 | CN(C)c1ccc(C(=O)NC2(C(=O)NCC#N)CCCCC2)cc1 | 5.2 | 35 | 0.0033 | 48 |  |  |  | 
28 | CCCC[C@H](NC(=O)OCc1ccccc1)C(=O)NCC#N | > 150 | 0.86 | 0.49 | 37 |  |  |  | 
29 | CC(C[C@H](NC(=O)OCc1ccccc1)C(=O)NCC#N)C(F)(F)F (some centres undefined) | > 150 | 0.4 | 0.35 | 22 |  |  |  | 

Now those with a lower Ki (Cathepsin B), led by results:

Row | Ki (Cathepsin B) [µM] | Ki (Cathepsin S) [µM] | Ki [1] [µM] | Ki (Procathepsin L) [µM] | Cmax [2] [µM] | IC50 (Osteoclast) [µM] | SMILES | MRT (Rattus norvegicus [3]) [h] | T1/2 (Rattus norvegicus [4]) [h]
30 | 1.8 | 2.5 | 0.0054 | 0.42 |  | 0.037 | N#CCNC(=O)C1(NC(=O)c2ccc(-c3ccc(-c4ccno4)cc3)cc2)CCCCC1 |  | 
31 | 1.7 | 26 | 0.00079 | 12 | 0.3 | 0.11 | CN(C)C1CCN(c2nc(-c3ccc(C(=O)NC4(C(=O)NCC#N)CCCCC4)cc3)cs2)C1 (centres undefined) | 0.683 | 0.633
32 | 1.5 | 42 | 0.00094 | 19 | 0.43 | 0.06 | CN1CCN(Cc2nc(-c3ccc(C(=O)NC4(C(=O)NCC#N)CCCCC4)cc3)cs2)CC1 | 1.25 | 1.28
33 | 1.4 | 20 | 0.0016 | 15 | 1.43 | 0.061 | CN1CCC(c2nc(-c3ccc(C(=O)NC4(C(=O)NCC#N)CCCCC4)cc3)cs2)CC1 | 0.233 | 0.717
34 | 1.4 | 3.2 | 0.0016 | 15 | 0.43 | 0.011 | CC(C)N(C)C1CCN(c2nc(-c3ccc(C(=O)NC4(C(=O)NCC#N)CCCCC4)cc3)cs2)CC1 | 2.02 | 1.92
35 | 1.3 | 8.8 | 0.0062 | 23 |  |  | N#CCNC(=O)C1(NC(=O)c2ccc(-c3ccccc3)cc2)CCCCC1 |  | 
36 | 1.3 | 20 | 0.00048 | 6.4 | 1.78 | 0.004 | COCCN1CCN(c2nc(-c3ccc(C(=O)NC4(C(=O)NCC#N)CCCCC4)cc3)cs2)CC1 | 0.683 | 1.97
37 | 1.1 | 15 | 0.013 | 18 |  |  | C#Cc1ccc(C(=O)NC2(C(=O)NCC#N)CCCCC2)cc1 |  | 
38 | 1.1 | 30 | 0.00095 | 7.6 | 0.44 | 0.046 | CN1CCC(C)(c2nc(-c3ccc(C(=O)NC4(C(=O)NCC#N)CCCCC4)cc3)cs2)CC1 | 2.33 | 2.28
39 | 0.89 | 21 | 0.00025 | 8.9 | 0.47 | 0.011 | CN1CCN(N(C)c2nc(-c3ccc(C(=O)NC4(C(=O)NCC#N)CCCCC4)cc3)cs2)CC1 | 1.03 | 1.53
40 | 0.84 | 17 | 0.00047 | > 150 | 0.49 | 0.008 | N#CCNC(=O)C1(NC(=O)c2ccc(-c3csc(N4CCN(C5CCOCC5)CC4)n3)cc2)CCCCC1 | 0.983 | 1.07
41 | 0.76 | 33 | 0.00059 | 12 | 0.66 | 0.019 | CC(C)NC1CCN(c2nc(-c3ccc(C(=O)NC4(C(=O)NCC#N)CCCCC4)cc3)cs2)CC1 | 2.42 | 2.55
42 | 0.74 | 68 | 0.00057 | 11 | 1.4 | 0.043 | N#CCNC(=O)C1(NC(=O)c2ccc(-c3csc(OC4CCNCC4)n3)cc2)CCCCC1 | 1.23 | 2.53
43 | 0.68 | 5.7 | 0.002 | 3.2 |  |  | CN(C)c1ccc(-c2ccc(C(=O)NC3(C(=O)NCC#N)CCCCC3)cc2)cc1 |  | 
44 | 0.59 | 10 | < 0.00025 | 4 |  | 0.024 | CN1CCC[C@H]1COc1ccc(-c2ccc(C(=O)NC3(C(=O)NCC#N)CCCCC3)cc2)cc1 |  | 
45 | 0.34 | 8.7 | < 0.00025 | 2 |  | 0.033 | CN1CCC(N(C)c2ccc(-c3ccc(C(=O)NC4(C(=O)NCC#N)CCCCC4)cc3)cc2)C1 (centres undefined) |  | 

— ChEMBL document CHEMBL1141198, “Design and synthesis of tri-ring P3 benzamide-containing aminonitriles as potent, selective, orally effective inhibitors of cathepsin K” (J Med Chem, 2005)
